{
  "source": "paper PMC6217710",
  "about": "(Pain Medicine: The Official Journal of the American Academy …, 2018)",
  "key": {"[1]": {"tested_on": "healthy male subjects", "assay": "Laser-evoked potentials", "assay_type": "in vivo, human", "summary_of_the_method": "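Crossover in 24 healthy CYP2D6 extensive/intermediate-metabolizer males: 4 double-blind, double-dummy single-dose periods with 6-day washouts. Back skin got topical 1% alcoholic capsaicin under occlusion for 25 min, then two CO2-laser rekindling sessions. Each session used ≥13 80-msec laser stimuli at the fixed individual pain-threshold intensity. Vertex EEG (Cz vs right mastoid, artifacts rejected) recorded predose and hourly to 8 h. Value is the N2-P2 amplitude difference vs placebo.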"}, "[2]": {"tested_on": "healthy male subjects", "settings": "previous data in healthy subjects; cited from earlier work"}, "[3]": {"assay": "Plasma pharmacokinetics after single oral dose", "assay_type": "in vivo", "settings": "human, 150 mg"}, "[4]": {"tested_on": "healthy male subjects", "assay": "Safety and tolerability", "assay_type": "in vivo, human"}, "[5]": {"tested_on": "healthy male subjects", "assay": "Postlaser pain visual analog scale", "assay_type": "in vivo, human", "settings": "all subjects", "summary_of_the_method": "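Measured in the same capsaicin-pretreated back-skin sessions of the 4-period crossover (24 healthy males, double-blind, single doses, 6-day washout). Laser intensity was held at each subject's pain threshold, set on untreated skin during screening. After the laser stimuli, subjects rated pain on a 0–100 mm visual analog scale, expressed as %. Ratings were taken predose and hourly up to 8 h, compared against placebo.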"}},
  "data": [
    {"smiles": "CC(C)C[C@H](CN)CC(=O)O", "note": "[Pregabalin, pregabalin]", "values": [
      {"measurement": "Difference in LEP N2-P2 PtP amplitudes", "setting": "[1]; pregabalin 150 mg single dose vs placebo, all subjects (n = 24)", "result": "–3.30 μV"},
      {"measurement": "LEP N2-P2 PtP amplitude value", "setting": "[1]; pregabalin 150 mg, overall, all subjects", "result": 26.7, "unit": "μV"},
      {"measurement": "Reductions in PtP amplitudes of LEPs maintained postdose", "setting": "[2]", "result": "more than six hours"},
      {"measurement": "Start of reductions in PtP amplitudes of LEPs", "setting": "[2]", "result": "one to two hours postadministration"},
      {"measurement": "Tmax", "setting": "[3]", "result": 1.08, "unit": "h"},
      {"measurement": "Cmax", "setting": "[3]; mean Cmax, pregabalin 150 mg single oral dose", "result": 3480, "unit": "ng/mL"},
      {"measurement": "Subjects who reported TEAEs", "setting": "[4]; during treatment with pregabalin 150 mg", "result": 50, "unit": "%"},
      {"measurement": "Any TEAE", "setting": "[4]; pregabalin 150 mg (n = 24)", "result": "12 (50) No. (%)"},
      {"measurement": "Dizziness", "setting": "[4]; pregabalin 150 mg (n = 24)", "result": "6 (25) No. (%)"},
      {"measurement": "Drug-related TEAE", "setting": "[4]; pregabalin 150 mg (n = 24)", "result": "12 (50) No. (%)"},
      {"measurement": "Fatigue", "setting": "[4]; pregabalin 150 mg (n = 24)", "result": "4 (17) No. (%)"},
      {"measurement": "Headache", "setting": "[4]; pregabalin 150 mg (n = 24)", "result": "0 No. (%)"},
      {"measurement": "Nausea", "setting": "[4]; pregabalin 150 mg (n = 24)", "result": "1 (4) No. (%)"},
      {"measurement": "Serious TEAE", "setting": "[4]; pregabalin 150 mg (n = 24)", "result": "0 No. (%)"},
      {"measurement": "Somnolence", "setting": "[4]; pregabalin 150 mg (n = 24)", "result": "1 (4) No. (%)"},
      {"measurement": "Vertigo", "setting": "[4]; pregabalin 150 mg (n = 24)", "result": "3 (13) No. (%)"},
      {"measurement": "Difference in VAS pain", "setting": "[5]; pregabalin 150 mg vs placebo", "result": "–9.90%"},
      {"measurement": "VAS pain score", "setting": "[5]; pregabalin 150 mg", "result": 36.6, "unit": "%"}
    ]}
  ]
}
